Values after ≈ are worked out from the molar mass of the structure shown.
Columns and labels:
Assay type in all cases: functional
Staphylococcus aureus [1] = test: Antimicrobial activity against epidemic methicillin-resistant Staphylococcus aureus 15 containing mecA gene
Outline: (§1)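 Broth microdilution MIC per NCCLS guidelines, at least in duplicate, in cation-adjusted Mueller-Hinton broth (20 mg/L Ca2+, 10 mg/L Mg2+). Strains grown on nutrient agar first. Inoculum 5×10^5 cfu prepared in 0.9% saline against a McFarland standard. Compounds dissolved in DMSO, 2-fold serial dilutions, final 1–512 µg/mL (DMSO ≤3.125% v/v). MIC taken as lowest concentration with no visible growth.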

HEp-2 = test: Cytotoxicity against human Hep2 cells after 72 hrs; details: HEp-2, 72 h, read-out: ED50 (the source's name)
Outline: (§2)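 Cells grown in RPMI 1640 with 10% fetal bovine serum at 37 °C, 5% CO2, humidified. Log-phase cells treated in triplicate with test samples at 0.16–20 μg/mL for 72 h. Growth read by the NCI sulforhodamine method. ED50 is the dose inhibiting 50% of control growth, estimated from a semilog plot of concentration against percentage of viable cells.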

Staphylococcus aureus [2] = test: Antimicrobial activity against methicillin-resistant Staphylococcus aureus XU212; outline: as §1
KB = test: Cytotoxicity against human KB cells after 72 hrs; details: read-out: ED50 (the source's name); outline: as §2
HeLa = test: Cytotoxicity against human HeLa cells after 72 hrs; details: read-out: ED50 (the source's name); outline: as §2
Staphylococcus aureus [3] = test: Antimicrobial activity against Staphylococcus aureus ATCC 25923
Outline: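 Broth microdilution MIC per NCCLS guidelines, at least in duplicate. Inoculum 5×10^5 cfu prepared in 0.9% saline against a McFarland standard. Cation-adjusted Mueller-Hinton broth with 20 mg/L Ca2+ and 10 mg/L Mg2+. Compounds dissolved in DMSO, then 2-fold serial dilutions, final 1–512 μg/mL; DMSO at most 3.125% v/v. MIC is the lowest concentration giving no visible growth.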

Staphylococcus aureus [4] = test: Antimicrobial activity against multidrug-resistant Staphylococcus aureus over expressing NorA MDR efflux pump; outline: as §1

Row | Compound | MIC (Staphylococcus aureus [1]) | EC50 (HEp-2) | MIC (Staphylococcus aureus [2]) | EC50 (KB) | EC50 (HeLa) | MIC (Staphylococcus aureus [3]) | MIC (Staphylococcus aureus [4])
1 | CCCCCCCCCCCC(=O)O[C@H]1[C@H](O[C@@H]2[C@H]3OC(=O)CCCCCCCCC[C@H](CCCCC)O[C@@H]4O[C@H](CO)[C@@H](O)[C@H](O)[C@H]4O[C@H](O[C@H]2C)[C@@H]3O)O[C@@H](C)[C@H](O[C@@H]2O[C@@H](C)[C@H](OC(=O)[C@@H](C)CC)[C@@H](O)[C@H]2O)[C@H]1O[C@@H]1O[C@@H](C)[C@H](O)[C@@H](O)[C@H]1O [MURUCOIDIN VI] | 256 µg/mL (≈ 202 µM) | > 20 µg/mL | 512 µg/mL (≈ 404 µM) | > 20 µg/mL | > 20 µg/mL | > 512 µg/mL | 32 µg/mL (≈ 25.2 µM)
2 | CCCCC[C@H]1CCCCCCCCCC(=O)O[C@H]2[C@H](O[C@H]3[C@H](O1)O[C@H](C)[C@H](O)[C@@H]3O)O[C@@H](C)[C@H](O[C@@H]1O[C@@H](C)[C@H](O[C@@H]3O[C@@H](C)[C@H](OC(=O)C(C)C)[C@@H](O)[C@H]3O)[C@@H](O[C@@H]3O[C@@H](C)[C@H](O)[C@@H](O)[C@H]3O)[C@H]1OC(=O)[C@@H](C)CC)[C@H]2O [MURUCOIDIN II] | > 512 µg/mL | > 20 µg/mL | > 512 µg/mL | > 20 µg/mL | 16 µg/mL (≈ 14 µM) | > 512 µg/mL | > 512 µg/mL
3 | C/C=C(\C)C(=O)O[C@H]1[C@H](O)[C@@H](O)[C@H](O[C@@H]2[C@H]3OC(=O)CCCCCCCCC[C@H](CCCCC)O[C@@H]4O[C@H](C)[C@@H](O)[C@H](O)[C@H]4O[C@@H]4O[C@H](CO)[C@@H](OC(=O)[C@H](C)[C@@H](C)O)[C@H](O)[C@H]4O[C@H](O[C@H]2C)[C@@H]3OC(=O)[C@@H](C)CC)O[C@@H]1C [ORIZABIN IX] | 256 µg/mL (≈ 228 µM) | > 20 µg/mL | 256 µg/mL (≈ 228 µM) | > 20 µg/mL | > 20 µg/mL | > 512 µg/mL | 512 µg/mL (≈ 457 µM)

— ChEMBL document CHEMBL1157407, “Inhibitors of bacterial multidrug efflux pumps from the resin glycosides of Ipomoea murucoides” (2008)
